Shown are actives, neighbours in structure and some others; about 2.6% of the full set was active somewhere.
Yeast lifespan up: compounds extending yeast replicative lifespan, primary screen, S. cerevisiae, OD615; S. cerevisiae growth with nicotinamide; deaD strain in restrictive glucose medium; inhibition of the nicotinamide effect, % at 10 µM; actives 0.68% (n = 130,000);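 active = inhibition above a set limit, placed 3 SD over the median of all compounds, cut at about 26% in these data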
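System: DeaD-strain S. cerevisiae / Buffer or medium: CSMM-D, restrictive glucose (dextrose) synthetic minimal medium / Probe or stimulus: nicotinamide, 1.5 mM, co-present with compound / Compound: one concentration, 10 µM, DMSO 0.25% / Incubation: 48 h compound exposure at 30 °C, humidified / Technique: optical density (absorbance) at 615 nm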
Yeast growth inh: growth inhibitors of yeast BB579 in restrictive medium, primary screen, yeast lifespan-shortening project, S. cerevisiae; OD615, 48 h; inhibition, % at 10 µM; actives 0.51% (n = 140,000);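 active = inhibition above a set limit, 3 SD over the mean compound inhibition, cut at about 44% in these data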
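Assay system – yeast BB579 (DeaD) · Dosing – single compound dose of 10 µM, 0.25% DMSO final · Detection – OD615 turbidity measurement · Buffer or medium – CSMM-D restrictive synthetic medium containing dextrose (glucose) · Benchmarks – positive control amphotericin B 10 µg/mL · Incubation – 48 h exposure, 30 °C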
RAM inhibit: inhibitors of the yeast RAM network, primary screen, dse1pr::URA3 reporter, 5-FOA selection | S. cerevisiae dse1pr::URA3 reporter, 5-FOA growth OD615, 2 d; analog-sensitive cbk1-as2 kinase mutant strain | inhibition, % at 50 µM | actives 1.8% (n = 190,000);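 active = inhibition above a set limit, 3 SD over mean compound inhibition, cut at about 8.4% in these data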;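 note: inhibition rescues growth on 5-FOA so higher OD means more RAM inhibition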
A number is an active result.

How did COc1ccc2cc(C(=O)C3CCCN(C(=O)CCc4cnn(C)c4)C3)ccc2c1 (stereo not drawn) do in these assays?
RAM inhibit: inactive

How did O=C(Nc1ccc(-c2nc3ccccc3[nH]2)cc1)c1ccc(N2C(=O)CCC2=O)cc1 do in these assays?
Yeast lifespan up: inactive; Yeast growth inh: inactive; RAM inhibit: 9.1

How did CC(C)c1ccc(NC(=O)Cn2cccc2C2=NC(c3ccccc3)CO2)cc1 (stereo not drawn) do in these assays?
Yeast lifespan up: inactive; Yeast growth inh: inactive; RAM inhibit: inactive

What do the screens show for `COc1ccc2c(c1)[nH]c1c(=O)n(N)cnc12`?
Yeast lifespan up: inactive; Yeast growth inh: inactive; RAM inhibit: inactive

How did O=C(c1ccccc1)C1C(=O)c2ccccc2C1=O do in these assays?
Yeast lifespan up: 26.7; Yeast growth inh: inactive; RAM inhibit: inactive

What do the screens show for `NS(=O)(=O)c1ccc(NC(=S)Nc2cc(Cl)c(Cl)cc2Cl)cc1`?
Yeast lifespan up: inactive; Yeast growth inh: inactive; RAM inhibit: inactive

Results for O=C(COC(=O)Cc1c(Cl)cccc1Cl)NCC1CCCO1 (stereo not drawn) ?
RAM inhibit: inactive

Results for COc1cc(NC(=O)c2cccc(Br)c2)nc(OC)n1 ?
RAM inhibit: inactive

What do the screens show for `CNC(=O)/C(C#N)=C/c1ccc(-c2ccccc2[N+](=O)[O-])o1`?
RAM inhibit: inactive

What do the screens show for `CC(C)N(C(=S)Nc1cc(S(=O)(=O)N2CCOCC2)ccc1Cl)c1ccccc1`?
Yeast lifespan up: 39.5; Yeast growth inh: inactive; RAM inhibit: inactive

Results for Cc1[nH]n(-c2ccccc2)c(=O)c1/C=N/NC(=O)C(C)C ?
RAM inhibit: inactive

What do the screens show for `O=C(ONC1=NCCCCC1)c1ccc(Cl)cc1`?
Yeast lifespan up: inactive; Yeast growth inh: 98; RAM inhibit: inactive

Results for C=CCSc1nc(N)c(C(=O)Nc2ccccc2)cc1C#N ?
Yeast lifespan up: inactive; Yeast growth inh: inactive; RAM inhibit: 9.8

How did Nc1ccccc1-c1nnc(-c2ccccc2N)n1N do in these assays?
RAM inhibit: inactive

Results for O=C(/C=C/c1ccc(Cl)cc1Cl)N1CCN(c2ccc([N+](=O)[O-])c(N3CCOCC3)c2)CC1 ?
Yeast lifespan up: inactive; Yeast growth inh: inactive; RAM inhibit: inactive

What do the screens show for `CCC(OC(=O)c1nsc(Cl)c1Cl)C(=O)NC(C)(C)C` (stereo not drawn)?
RAM inhibit: inactive

How did O=C1C(c2ccncc2)=C(O)c2ccccc21 do in these assays?
Yeast lifespan up: inactive; Yeast growth inh: inactive; RAM inhibit: inactive

Results for O=C(Cn1cccn1)c1ccccc1 ?
RAM inhibit: inactive

How did O=C(CSc1nnc2scc(-c3ccccc3)n12)NCc1ccc2c(c1)OCO2 do in these assays?
Yeast lifespan up: inactive; Yeast growth inh: inactive; RAM inhibit: 9.6

What do the screens show for `COc1ccc(C(=O)Nc2ccc(S(=O)(=O)N3CCCCC3)cc2)cc1`?
Yeast lifespan up: inactive; Yeast growth inh: inactive; RAM inhibit: inactive

What do the screens show for `Cc1ccc(-c2ccc(C(=O)Nc3ccccc3)o2)c2ccccc12`?
Yeast lifespan up: inactive; Yeast growth inh: inactive; RAM inhibit: inactive

How did CN(C(=O)c1ccc(=O)n(Cc2ccc(Cl)cc2)c1)c1ccccc1 do in these assays?
RAM inhibit: inactive

Results for CCn1c2ccccc2c2cc(NC(=O)COc3ccccc3)ccc21 ?
Yeast lifespan up: inactive; Yeast growth inh: inactive; RAM inhibit: inactive

How did CCn1c(/C=N/c2nc3ccccc3n2C)nc2ccccc21 do in these assays?
Yeast lifespan up: 34; Yeast growth inh: inactive; RAM inhibit: inactive

How did CCN(CC)S(=O)(=O)c1ccc(C)c(NC(=S)NNC(=O)C2CC2)c1 do in these assays?
Yeast lifespan up: inactive; Yeast growth inh: inactive; RAM inhibit: inactive

How did COc1ccc2nc(NC(=S)N(C)C)sc2c1 do in these assays?
Yeast lifespan up: inactive; Yeast growth inh: 65.2; RAM inhibit: inactive

What do the screens show for `Cc1ccc(C)c2c1cc(C)c1nnc(SCC(=O)N3CCCc4ccccc43)n12`?
Yeast lifespan up: inactive; Yeast growth inh: inactive; RAM inhibit: inactive

What do the screens show for `CCOc1cccc(CNCCO)c1OCc1ccc(Cl)cc1Cl`?
Yeast lifespan up: inactive; Yeast growth inh: inactive; RAM inhibit: inactive

What do the screens show for `O=C1CCCc2c1cc(C(=O)O)c(=O)n2-c1ccccc1`?
RAM inhibit: inactive

How did Cc1ccccc1N/C(SCc1cccc(Br)c1)=C(/C#N)C(N)=O do in these assays?
Yeast lifespan up: inactive; Yeast growth inh: inactive; RAM inhibit: inactive

Results for Cc1ccccc1C(=O)O/N=C/c1c(N2CCOCC2)n(C)c2ccccc12 ?
Yeast lifespan up: inactive; Yeast growth inh: 79; RAM inhibit: inactive

How did O=C(COC(=O)c1cccs1)Nc1ccccc1C(F)(F)F do in these assays?
RAM inhibit: inactive

What do the screens show for `CC(CCc1ccccc1)NC(=O)COC(=O)c1ccccc1O` (stereo not drawn)?
RAM inhibit: inactive

What do the screens show for `Oc1ccccc1NCC(O)Cn1ccc2ccccc21` (stereo not drawn)?
Yeast lifespan up: inactive; Yeast growth inh: 49.7; RAM inhibit: inactive

Results for O=C1CNC(=O)/C1=C/c1ccccc1 ?
Yeast lifespan up: 29; Yeast growth inh: inactive; RAM inhibit: inactive

How did CCNC(=O)NC(=O)C(C)OC(=O)C1CCN(S(=O)(=O)c2ccccc2C(=O)OC)CC1 (stereo not drawn) do in these assays?
RAM inhibit: inactive

What do the screens show for `C=CCNC(=O)c1c(Cl)cnn1-c1ccc(C)cc1`?
RAM inhibit: inactive

Results for CC(C)(C)OC(=O)COc1cc(OCC(=O)OC(C)(C)C)c2c(=O)cc(-c3ccccc3)oc2c1 ?
Yeast lifespan up: inactive; Yeast growth inh: inactive; RAM inhibit: inactive

Results for O=C(C1CCCN(CCCc2ccccc2)C1)N1CCCCC1 (stereo not drawn) ?
Yeast lifespan up: inactive; Yeast growth inh: inactive; RAM inhibit: inactive

What do the screens show for `CCc1c(C(=O)NCCc2ccc(OC)c(OC)c2)[nH]c(C)c1C(C)=O`?
Yeast lifespan up: 47; Yeast growth inh: inactive; RAM inhibit: inactive

What do the screens show for `CCn1c(C(=O)NCCCc2ccccc2)cc2sccc21`?
Yeast lifespan up: inactive; Yeast growth inh: inactive; RAM inhibit: 10.3

How did CCOC(=O)c1cnc(-c2ccccc2)nc1Oc1cccc(Cl)c1 do in these assays?
Yeast lifespan up: inactive; Yeast growth inh: inactive; RAM inhibit: 8.9

How did CC(=O)NCC(=O)N1CCCC(C(=O)c2ccc(Oc3ccccc3)cc2)C1 (stereo not drawn) do in these assays?
RAM inhibit: inactive

What do the screens show for `COc1ccc(S(=O)(=O)N(CC(=O)O)c2ccc(C)cc2)cc1`?
Yeast lifespan up: inactive; Yeast growth inh: inactive; RAM inhibit: inactive

How did Cc1nn(-c2ccc([N+](=O)[O-])cc2)c2c1C(c1ccc(OC(F)F)cc1)N1C(=N2)C(=O)Nc2ccccc21 (stereo not drawn) do in these assays?
RAM inhibit: inactive

What do the screens show for `O=C(OCCN1C(=O)c2cccc3c(N4CCOCC4)ccc(c23)C1=O)c1cc(Cl)cc(Cl)c1`?
Yeast lifespan up: inactive; Yeast growth inh: inactive; RAM inhibit: 8.5

Bioassay records deposited in PubChem BioAssay by SRMLSC.
